Screens deposited in PubChem by The Scripps Research Institute Molecular Screening Center.
V1aR counter: agonists of human V1a receptor, primary screen, counter-screen for OXTR agonist project, fluorescence, CHO-V1R cells. Vasopressin V1a receptor (Homo sapiens), P37288. 0.25% of 320,000 active. activation, % at 3 µM. Fluo-8 calcium fluorescence, agonist mode; 0% DMSO, 100% 3 nM vasopressin;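 active means activation above the mean activation of all tested compounds plus 3 SD, per screening run, cut at about 20% in these data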;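 further: signal is peak over basal fluorescence ratio across a 100 second FLIPR read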
OXTR agonist: human OXTR agonists, primary screen, fluorescence, CHO-OTR cells, Fluo-8 calcium | Oxytocin receptor (Homo sapiens), P30559 | Fluo-8 calcium fluorescence; normalized: DMSO 0%, oxytocin 100% | activation, % at 3 µM | 0.32% of 320,000 active | AID 2435, 2010;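 active means activation above the mean of all tested compounds plus 3 SD, cutoff set per screening run, cut at about 20% in these data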;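 further: peak over basal fluorescence ratio from a 100 s FLIPR kinetic read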
OXTR potentiator: human OXTR potentiators, primary screen, fluorescence, CHO-OTR cells, Fluo-8 calcium. Oxytocin receptor (Homo sapiens), P30559. Fluo-8 calcium fluorescence, potentiator mode; 0% = oxytocin EC15, 100% = EC100. activation, % at 3 µM. 0.061% of 320,000 active;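 active means activation above that plate's cutoff, the mean activation of tested compounds plus 3 SD, cut at about 6.6% in these data, passing the limit was not always enough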;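 further: 100% uses oxytocin at 75 nM as the full agonist control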
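Material: CHO-OTR cells, human receptor; compound dosing: single dose, 3.0 µM nominal final compound concentration; schedule: 6 min compound pre-incubation at room temperature, 100 s kinetic read; measured by: kinetic Fluo-8 calcium fluorescence; read-out basis: % activation vs EC15 and EC100 oxytocin; controls: EC15 oxytocin alone as 0%, 75 nM oxytocin as 100%; replicates: singlicate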
CHO parental Ca: ATP-evoked calcium signal inhibitors, parental CHO, primary screen, counter-screen for OX1R antagonist project, cell-based, fluorescence, Fluo-8 calcium dye | AID 463079, 2010 | inhibition, % at 5.6 µM | parental CHO-K1, ATP-induced calcium, Fluo-8 fluorescence | 0.63% of 330,000 active;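 active means inhibition above that plate's mean sample inhibition plus 3 SD, cut at about 26% in these data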;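 further: 0% = ATP-challenged DMSO wells and 100% = DMSO wells without ATP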
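Material: parental CHO cells / Compound: single nominal dose of 5.6 µM per compound / Signal: Fluo-8 fluorescence / Replicates: singlicate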
OX1R antag-1: OX1R (HCRTR1) antagonists, primary screen, fluorescence, CHO/OX1R cells, Fluo-8 calcium, orexin A | Orexin/Hypocretin receptor type 1 (Homo sapiens), O43613 | Fluo-8 calcium fluorescence | inhibition, % at 5 µM | 0.43% of 330,000 active | AID 434989, 2010;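 active means inhibition above its plate's threshold, mean inhibition of all tested compounds on the plate plus 3 SD, cut at about 37% in these data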;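 further: 0% = orexin A challenge wells and 100% = SB-334867-A antagonist wells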
Target sequence (O43613 whole entry, looked up): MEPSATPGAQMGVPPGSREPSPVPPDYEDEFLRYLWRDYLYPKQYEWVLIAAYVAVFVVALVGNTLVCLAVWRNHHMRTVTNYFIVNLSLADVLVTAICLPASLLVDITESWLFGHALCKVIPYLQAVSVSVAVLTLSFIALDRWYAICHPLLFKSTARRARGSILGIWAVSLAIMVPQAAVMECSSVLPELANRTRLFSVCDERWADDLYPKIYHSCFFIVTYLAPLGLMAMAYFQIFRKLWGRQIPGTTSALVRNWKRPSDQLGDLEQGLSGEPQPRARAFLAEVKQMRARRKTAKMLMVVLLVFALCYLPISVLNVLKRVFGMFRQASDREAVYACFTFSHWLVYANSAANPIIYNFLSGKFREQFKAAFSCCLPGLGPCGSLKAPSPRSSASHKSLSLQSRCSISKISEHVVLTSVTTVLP
OX1R antag-2: antagonists of human orexin 1 receptor (OX1R). Orexin/Hypocretin receptor type 1 (Homo sapiens), O43613. OX1R-expressing cells, FRET antagonist read-out. inhibition, % at 6.6 µM. 1.8% of 330,000 active; in the data active means inhibition mostly above about 38%, no sharp cut-off; inactive means mostly below about 40%;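 further: 0% = agonist challenge alone and 100% = reference antagonist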
OX1R HTRF confirm: OX1R (HCRTR1) antagonists, confirmation, cell-based, HTRF; inhibition, % at 6.6 µM; AID 492964, 2010; shares compounds with OX1R antag-2; OX1R-expressing cells, HTRF antagonist assay; 49% of 1,800 active; in the data active means inhibition above about 55%;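 further: CHO cells expressing OX1R stimulated with orexin A at about EC80; 0% = agonist challenge alone and 100% = reference antagonist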
CHO-K1 HTRF: signal inhibition in parental CHO-K1 cells, counter-screen for OX1R antagonist project, cell-based, HTRF | HTRF counterscreen | AID 493232, 2011 | inhibition, % at 6.6 µM | shares compounds with OX1R antag-2 | 48% of 1,800 active; in the data active means inhibition above about 17%;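 further: 0% = agonist challenge with vehicle and 100% = vehicle alone without agonist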
* hit, by the source's call. Sampled rows, rich in hits. Any-hit rate of the full collection: about 2.6%.

For O=C(c1ccc2[nH]c(=O)c(=O)[nH]c2c1)N1CCN(c2ccccc2)CC1 the results were V1aR counter 0, OXTR agonist 0, OXTR potentiator -4, CHO parental Ca 4, OX1R antag-1 -9 and OX1R antag-2 9.
For Cc1nnc(N/N=C\c2ccc(-c3cccc(C(=O)O)c3)o2)n1N the results were V1aR counter 0, OXTR agonist 1, OXTR potentiator -16, CHO parental Ca 1, OX1R antag-1 -1, OX1R antag-2 115*, OX1R HTRF confirm 48 and CHO-K1 HTRF 33*.
Screening O=[N+]([O-])c1ccc2c(c1)C(O)n1ncnc1S2 (stereo not given) returned V1aR counter 0, OXTR agonist 0, OXTR potentiator -14, CHO parental Ca -1, OX1R antag-1 2, OX1R antag-2 108*, OX1R HTRF confirm 37 and CHO-K1 HTRF 48*.
For O=C(O)c1ccc(S(=O)(=O)c2ccc3c(c2)C(=O)N(CC2CCCO2)C3=O)cc1 (stereo not given) the results were V1aR counter 0, OXTR agonist -1, OXTR potentiator -11, CHO parental Ca 1, OX1R antag-1 -2 and OX1R antag-2 42.
O=C(CSc1nc2ccccc2s1)N1c2ccccc2Sc2ccc(C(F)(F)F)cc21 was read as V1aR counter 2, OXTR agonist 3, OXTR potentiator -13, CHO parental Ca -3, OX1R antag-1 -12 and OX1R antag-2 6.
`CCCCN1C(=O)c2ccc(C(=O)OCC(=O)N3CCN(c4ccccc4)CC3)cc2C1=O` gave V1aR counter 3, OXTR agonist 4, OXTR potentiator -2, CHO parental Ca -24, OX1R antag-1 -26 and OX1R antag-2 2.
Screening CCN1C(=O)/C(=C2/C=Cc3cc(C)ccc3N2CC)N(C)C1=S returned V1aR counter 0, OXTR agonist 0, OXTR potentiator -6, CHO parental Ca -11, OX1R antag-1 -14, OX1R antag-2 134*, OX1R HTRF confirm 54 and CHO-K1 HTRF 79*.
For CC(C)N(Cc1nc(-c2ccccc2)no1)C(=O)Cc1ccccc1 the results were V1aR counter -1, OXTR agonist -2, OXTR potentiator 3, CHO parental Ca -15, OX1R antag-1 10, OX1R antag-2 78*, OX1R HTRF confirm 52 and CHO-K1 HTRF -15.
Screening O=C(Nc1ccccc1F)N1CCC(NC(=O)C23CC4CC(CC(C4)C2)C3)CC1 returned V1aR counter 3, OXTR agonist 1, OXTR potentiator -11, CHO parental Ca 10, OX1R antag-1 -9 and OX1R antag-2 18.
`CCc1ccc(NC(=O)c2ccc(NC(=O)C3CCCO3)cc2)cc1` (stereo not given) gave V1aR counter 7, OXTR agonist 7, OXTR potentiator -6, CHO parental Ca -13, OX1R antag-1 -24 and OX1R antag-2 18.
NS(=O)(=O)c1ccc(O)c(NC(=O)c2ccc([N+](=O)[O-])o2)c1 was read as V1aR counter 0, OXTR agonist 0, OXTR potentiator -4, CHO parental Ca -8, OX1R antag-1 -12, OX1R antag-2 125*, OX1R HTRF confirm 48 and CHO-K1 HTRF 61*.
Screening Cc1cc(C)cc(NS(=O)(=O)c2cc(C(=O)NCc3ccccn3)ccc2Cl)c1 returned V1aR counter 5, OXTR agonist 1, OXTR potentiator -8, CHO parental Ca -14, OX1R antag-1 -4 and OX1R antag-2 2.
`CCn1c(SCC(=O)NCc2ccco2)nc2ccccc2c1=O` gave V1aR counter -1, OXTR agonist -2, OXTR potentiator -5, CHO parental Ca -9, OX1R antag-1 -12 and OX1R antag-2 22.
Screening C=CCn1cc(/C=C/c2cc[n+](C)cc2)c2ccccc21 returned V1aR counter 6, OXTR agonist 3, OXTR potentiator 0, CHO parental Ca 0, OX1R antag-1 8, OX1R antag-2 87*, OX1R HTRF confirm 33 and CHO-K1 HTRF 33*.
Cc1ccc(NC(=O)c2ccncc2)cc1[N+](=O)[O-] was read as V1aR counter 0, OXTR agonist -2, OXTR potentiator -1, CHO parental Ca -17, OX1R antag-1 -1, OX1R antag-2 105*, OX1R HTRF confirm 32 and CHO-K1 HTRF 32*.
CCN(CC)c1ccc2cc(C(C)=O)c(=O)oc2c1 was read as V1aR counter 14, OXTR agonist 12, OXTR potentiator -17, CHO parental Ca 8, OX1R antag-1 8, OX1R antag-2 96*, OX1R HTRF confirm 34 and CHO-K1 HTRF 8.
S=c1[nH]nc2nnc3ccccc3n12 was read as V1aR counter -1, OXTR agonist 0, OXTR potentiator 4, CHO parental Ca 2, OX1R antag-1 -11, OX1R antag-2 85*, OX1R HTRF confirm 88* and CHO-K1 HTRF 79*.
Screening COc1ccc(C(=O)CSc2nnc(CNC(=O)c3ccccc3)o2)cc1 returned V1aR counter 6, OXTR agonist 4, OXTR potentiator -10, CHO parental Ca -9, OX1R antag-1 0 and OX1R antag-2 1.
Screening N#CCCn1c2ccccc2c2nc3ccccc3nc21 returned V1aR counter 0, OXTR agonist -1, OXTR potentiator -1, CHO parental Ca -15, OX1R antag-1 2, OX1R antag-2 77*, OX1R HTRF confirm 84* and CHO-K1 HTRF 1.
`Cc1ccn2cc(-c3cccc(NC(=O)c4ccccc4)c3)nc2c1` gave V1aR counter 0, OXTR agonist -1, OXTR potentiator -15, CHO parental Ca -24, OX1R antag-1 -24, OX1R antag-2 78*, OX1R HTRF confirm 62* and CHO-K1 HTRF 4.
For CCN(C[C@H]1N[C@@](CC)(C(=O)OC)[C@H]2C(=O)N(Cc3ccccc3)C(=O)[C@@H]12)C(=O)c1ccc(C(C)(C)C)cc1 the results were V1aR counter -2, OXTR agonist -3, OXTR potentiator -3, CHO parental Ca -30, OX1R antag-1 -21 and OX1R antag-2 18.
Screening Cc1csc(NC(=O)CSCC(=O)O)c1-c1nc2ccccc2s1 returned V1aR counter 1, OXTR agonist 0, OXTR potentiator 4, CHO parental Ca -8, OX1R antag-1 23, OX1R antag-2 83*, OX1R HTRF confirm 88* and CHO-K1 HTRF 15.
